Assay results as given in ChEMBL document CHEMBL3102817, “Mycoleptones A-C and polyketides from the endophyte Mycoleptodiscus indicus” (J Nat Prod, 2014).

Experiments:
[1] = Cytotoxicity against human lymphocytes by colorimetric method; assay type: cell-based; conditions: Lymphocyte
SF-295 = assay: Cytotoxicity against human SF295 cells by colorimetric method; assay type: functional, cell-based
HL-60 = assay: Cytotoxicity against human HL60 cells by colorimetric method; assay type: functional, cell-based
[2] = Cytotoxicity against human HCT8 cells by colorimetric method; assay type: functional, cell-based; conditions: HCT-8
MDA-MB-435 = assay: Cytotoxicity against human MDA-MB-435 cells by colorimetric method; assay type: functional, cell-based
Leishmania donovani = assay: Antileishmanial activity against Leishmania donovani by AlamarBlue assay; assay type: functional, organism-based
In short: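 Microplate Alamar Blue (MABA) growth-inhibition assay on *L. donovani*, with amphotericin B and pentamidine as reference drugs.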

Leishmania major = assay: Antileishmanial activity against Leishmania major by AlamarBlue assay; assay type: functional; conditions: read-out: LD50 (the source's name)
PC-3 = assay: Cytotoxicity against human PC3 cells by colorimetric method; assay type: functional, cell-based

| SMILES | IC50 [1] | IC50 (SF-295) | IC50 (HL-60) | IC50 [2] | IC50 (MDA-MB-435) | IC50 (Leishmania donovani) | LC50 (Leishmania major) | IC50 (PC-3) |
| --- | --- | --- | --- | --- | --- | --- | --- | --- |
| CC1=CC2=C(C=O)C(=O)[C@](C)(O)[C@@H](O)C2=CO1 | > 113 µM | 28 µM | 38.8 µM | 12.9 µM | 34.3 µM | 80.5 µM | 20.5 µM | – |
| CC1=CC2=C(CC3=C4C=C(C)OC=C4[C@H](O)[C@@](C)(O)C3=O)C(=O)[C@](C)(O)[C@@H](O)C2=CO1 | > 58 µM | > 58 µM | > 58 µM | > 58 µM | > 58 µM | > 93.4 µM | 28.5 µM | 10 µM |
| COc1cc2oc(C)cc(=O)c2c(O)c1C | > 113 µM | > 113 µM | > 113 µM | > 113 µM | > 113 µM | > 181 µM | 39.9 µM | > 113 µM |
| CC1=CC2=C(Cc3c(O)c(C)c4c(c3O)C(=O)OC(C)C4)C(=O)[C@](C)(O)[C@@H](O)C2=CO1 (stereo partly drawn) | > 58 µM | > 58 µM | > 58 µM | > 58 µM | > 58 µM | – | 21.7 µM | 7.1 µM |
| COc1cc2oc(CO)cc(=O)c2c(O)c1C | > 105 µM | > 105 µM | > 105 µM | > 105 µM | > 105 µM | – | – | > 105 µM |
| CC(=O)O[C@H]1C2=COC(C)=CC2=C(C=O)C(=O)[C@]1(C)OC(C)=O | > 78 µM | 26.3 µM | 22.1 µM | 13.9 µM | 26.9 µM | 59.3 µM | 19.8 µM | – |
| CC(=O)O[C@H]1C2=COC(C)=CC2=C(CC2=C3C=C(C)OC=C3[C@H](OC(C)=O)[C@@](C)(OC(C)=O)C2=O)C(=O)[C@]1(C)OC(C)=O | > 42 µM | > 42 µM | > 42 µM | > 42 µM | > 42 µM | – | – | 33.3 µM |
| C[C@@H]1[C@H](O)[C@@H](C)/C=C/C=C/C=C/C=C/C=C/C=C/C=C/[C@H](O[C@@H]2O[C@H](C)[C@@H](O)[C@H](N)[C@@H]2O)C[C@@H]2O[C@](O)(C[C@@H](O)C[C@@H](O)[C@H](O)CC[C@@H](O)C[C@@H](O)CC(=O)O[C@H]1C)C[C@H](O)[C@H]2C(=O)O [AMPHOTERICIN B] | – | – | – | – | – | 0.14 µM | – | – |
| COc1cccc2c1C(=O)c1c(O)c3c(c(O)c1C2=O)C[C@@](O)(C(=O)CO)C[C@@H]3O[C@H]1C[C@H](N)[C@H](O)[C@H](C)O1 [DOXORUBICIN] | 0.7 µM | 0.7 µM | – | – | 1.51 µM | – | – | 0.41 µM |
| CN[C@@H]1[C@@H](O)[C@@H](O[C@@H]2[C@@H](O)[C@H](O[C@H]3O[C@H]([C@@H](C)O)[C@@H](O)[C@H](O)[C@H]3N)[C@@H](N)C[C@H]2N)OC[C@]1(C)O [GENETICIN] | – | – | – | – | – | – | 3.43 µM | – |
| COc1cc2oc(C)cc(=O)c2c(O)c1OC [STELLATIN] | > 105 µM | > 105 µM | > 105 µM | > 105 µM | > 105 µM | > 169 µM | 34.5 µM | 20.5 µM |
